Converted amounts (≈) assume the structure as drawn. The source made the active and inactive calls. The rule behind the calls is not given here.
Experiments:
Candida parapsilosis [1] = assay: Antifungal activity against Candida parapsilosis ATCC 22019 after 48 hrs by broth microdilution method; format: functional; conditions: Lodderomyces parapsilosis, ATCC 22019, 48 h
Method in brief: (§1)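 CLSI broth microdilution with final drug concentrations […], incubated at 35°C and read spectrophotometrically at 490 nm at 24 and 48 h. MIC is the first concentration giving 50% turbidity reduction versus control, or 90% for amphotericin B. Run in quintuplicate.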

Nakaseomyces glabratus [2] = assay: Antifungal activity against Candida glabrata isolate 4198 after 48 hrs by broth microdilution method; format: functional; method in brief: as §1
Nakaseomyces glabratus [3] = assay: Antifungal activity against Candida glabrata isolate 4205 after 48 hrs by broth microdilution method; format: functional; conditions: isolate 4205, 48 h; method in brief: as §1
Nakaseomyces glabratus [4] = assay: Antifungal activity against Candida glabrata isolate 4293 after 48 hrs by broth microdilution method; format: functional; method in brief: as §1
Nakaseomyces glabratus [5] = assay: Antifungal activity against Candida glabrata isolate 4370 after 48 hrs by broth microdilution method; format: functional; method in brief: as §1
Nakaseomyces glabratus [6] = assay: Antifungal activity against 2.44 x 10^8 CFU Candida glabrata isolate 4293 infected in CD1 mouse assessed as reduction in fungal burden per kidney pair at 1 mg/kg/day, ip administered from day 1 to day 2 post viral challenge measured on day 3 postinfection; format: functional, organism-based
Method in brief: (§2)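 Male CD1 mice (25 g) made neutropenic with cyclophosphamide 200 mg/kg/day ip on days −4, +1 and +4 postinfection. Infected iv with C. glabrata 4293 in 0.2 ml. Treatment began 24 h postchallenge, with 1 mg/kg/day ip in 0.2 ml. Sacrifice on day 3 or day 7. Kidney pairs homogenized; diluted and undiluted aliquots plated on Sabouraud dextrose agar for CFU. Medians reported; 7–8 mice per group.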

Nakaseomyces glabratus [7] = assay: Antifungal activity against 1.04 x 10^8 CFU Candida glabrata isolate 4293 infected in CD1 mouse assessed as reduction in fungal burden per kidney pair at 1 mg/kg/day, ip administered from day 1 to day 2 post viral challenge measured on day 3 postinfection; format: functional, organism-based; method in brief: as §2
Nakaseomyces glabratus [8] = assay: (§3) Antifungal activity against 2.44 x 10^8 CFU Candida glabrata isolate 4293 infected in CD1 mouse assessed as reduction in […] per kidney pair at 1 mg/kg/day, ip administered from day 1 to day 2 followed by PEG-200 infusion from day 3 to day 6 […] measured on day 7 postinfection relative to control; format: functional, organism-based; method in brief: as §2
Nakaseomyces glabratus [9] = assay: as §3, with “1.04” for “2.44”; format: functional, organism-based; method in brief: as §2
Nakaseomyces glabratus [10] = assay: (§4) Antifungal activity against 2.44 x 10^8 CFU Candida glabrata isolate 4293 infected in CD1 mouse assessed as inhibition of regrowth in fungal burden in kidney at 1 mg/kg/day, ip administered from day 1 to day 2 post viral challenge measured on day 7 postinfection; format: functional, organism-based; method in brief: as §2
Nakaseomyces glabratus [11] = assay: (§5) Antifungal activity against 1.04 x 10^8 CFU Candida glabrata isolate 4293 infected in CD1 mouse assessed as inhibition of regrowth in fungal burden in kidney at 1 mg/kg/day, ip administered from day 1 to day 2 post viral challenge measured on day 7 postinfection; format: functional, organism-based; method in brief: as §2
Nakaseomyces glabratus [12] = assay: as §4, with “day 2 followed by PEG-200 infusion from day 3 to day 6 post viral” for “day 2 post viral”; format: functional, organism-based; method in brief: as §2
Nakaseomyces glabratus [13] = assay: as §5, with “day 2 followed by PEG-200 infusion from day 3 to day 6 post viral” for “day 2 post viral”; format: functional, organism-based; method in brief: as §2
Candida parapsilosis [14] = assay: Antifungal activity against Candida parapsilosis ATCC 22019 after 24 hrs by broth microdilution method; format: functional; conditions: Lodderomyces parapsilosis, ATCC 22019, 24 h
Method in brief: (§6)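 CLSI broth microdilution, final drug concentrations 0.0078–8 µg/ml. Incubated at 35°C and read at 24 and 48 h by OD490. MIC is the first concentration giving 50% (azole, echinocandin) or 90% (polyene) less turbidity than the drug-free control. Quintuplicate.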

Nakaseomyces glabratus [15] = assay: Antifungal activity against Candida glabrata isolate 4198 after 24 hrs by broth microdilution method; format: functional; method in brief: as §1
Nakaseomyces glabratus [16] = assay: Antifungal activity against Candida glabrata isolate 4205 after 24 hrs by broth microdilution method; format: functional; conditions: isolate 4205, 24 h; method in brief: as §1
Nakaseomyces glabratus [17] = assay: Antifungal activity against Candida glabrata isolate 4293 after 24 hrs by broth microdilution method; format: functional; method in brief: as §6
Nakaseomyces glabratus [18] = assay: Antifungal activity against Candida glabrata isolate 4370 after 24 hrs by broth microdilution method; format: functional; method in brief: as §1
Nakaseomyces glabratus [19] = assay: Antifungal activity against 2.44 x 10^8 CFU Candida glabrata isolate 4293 infected in CD1 mouse assessed as inhibition of regrowth in fungal burden in kidney at 1 mg/kg/day, ip administered from day 1 to day 2 post viral challenge measured on day 3 postinfection; format: functional, organism-based; method in brief: as §2
Nakaseomyces glabratus [20] = assay: Antifungal activity against 1.04 x 10^8 CFU Candida glabrata isolate 4293 infected in CD1 mouse assessed as inhibition of regrowth in fungal burden in kidney at 1 mg/kg/day, ip administered from day 1 to day 2 post viral challenge measured on day 3 postinfection; format: functional, organism-based; method in brief: as §2

C[C@@H]1[C@H](O)[C@@H](C)/C=C/C=C/C=C/C=C/C=C/C=C/C=C/[C@H](O[C@@H]2O[C@H](C)[C@@H](O)[C@H](N)[C@@H]2O)C[C@@H]2O[C@](O)(C[C@@H](O)C[C@@H](O)[C@H](O)CC[C@@H](O)C[C@@H](O)CC(=O)O[C@H]1C)C[C@H](O)[C@H]2C(=O)O [AMPHOTERICIN B]
MIC (Candida parapsilosis [1]): 1 µg/mL (≈ 1.08 µM)
MIC (Nakaseomyces glabratus [2]): 0.5 µg/mL (≈ 0.541 µM)
MIC (Nakaseomyces glabratus [3]): 0.5 µg/mL (≈ 0.541 µM)
MIC (Nakaseomyces glabratus [4]): 0.5 µg/mL (≈ 0.541 µM)
MIC (Nakaseomyces glabratus [5]): 1 µg/mL (≈ 1.08 µM)
Activity (Nakaseomyces glabratus [6]): inactive
Activity (Nakaseomyces glabratus [7]): inactive
Activity (Nakaseomyces glabratus [8]): Active
Activity (Nakaseomyces glabratus [9]): Active
Activity (Nakaseomyces glabratus [10]): inactive
Activity (Nakaseomyces glabratus [11]): inactive
Activity (Nakaseomyces glabratus [12]): inactive
Activity (Nakaseomyces glabratus [13]): inactive

CC[C@H](C)C[C@H](C)CCCCCCCCC(=O)N[C@H]1C[C@@H](O)[C@@H](NCCN)NC(=O)[C@@H]2[C@@H](O)CCN2C(=O)[C@H]([C@H](O)CCN)NC(=O)[C@H]([C@H](O)[C@@H](O)c2ccc(O)cc2)NC(=O)[C@@H]2C[C@@H](O)CN2C(=O)[C@H]([C@@H](C)O)NC1=O [CASPOFUNGIN]
MIC (Candida parapsilosis [14]): 0.25 µg/mL (≈ 0.229 µM)
MIC (Nakaseomyces glabratus [15]): 0.25 µg/mL (≈ 0.229 µM)
MIC (Nakaseomyces glabratus [16]): 0.25 µg/mL (≈ 0.229 µM)
MIC (Nakaseomyces glabratus [17]): ≤ 0.03 µg/mL
MIC (Nakaseomyces glabratus [18]): 0.125 µg/mL (≈ 0.114 µM)
Activity (Nakaseomyces glabratus [6]): inactive
Activity (Nakaseomyces glabratus [7]): inactive
Activity (Nakaseomyces glabratus [8]): Active
Activity (Nakaseomyces glabratus [9]): Active
Activity (Nakaseomyces glabratus [19]): Active
Activity (Nakaseomyces glabratus [20]): Active
Activity (Nakaseomyces glabratus [10]): Active
Activity (Nakaseomyces glabratus [11]): Active

Reference: ChEMBL document CHEMBL1151473, “Posaconazole activity against Candida glabrata after exposure to caspofungin or amphotericin B” (2008)
